This passage reports folding enthalpy and Tm results from the array DNA melting data of Ke et al. (doi:10.1101/2024.01.08.574731).

Data set [1] in a line: folding enthalpy; higher = less favourable; fluorescence melt of hairpins on a sequencing array, two-state fit. As to conditions: sodium 0.088 M. A digest of the protocol: (§1)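 Melting temperature and folding enthalpy were obtained by bootstrapped two-state fitting. Fits used Cy3 fluorescence of library hairpins with annealed Cy3 and quencher oligos on a sequenced MiSeq flow cell, imaged in 50 mM Na-HEPES pH 8.0, 25 mM NaCl in 2.5 °C steps up to 60 °C and normalised to pre-quench Cy3 and control constructs. Four replicates were combined by inverse-variance weighting, and fitted temperatures were raised by 9.35 °C to match UV melts.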

The nature of data set [2]: melting temperature; fluorescence melt of hairpins on a sequencing array, two-state fit, raised by 9.35 °C to match UV melts. As to conditions: sodium 0.088 M. The method, boiled down: as §1

Regarding GGTGACGAAAGTCCTACC ((((((....)))..))), in data set [1], the folding enthalpy is -13.8 kcal/mol. In addition, the Tm in data set [2] amounted to 33.5 °C.
The like results for GCGACCTTTCGC ((((....)))) were, in that order, -21.4 kcal/mol and 47 °C.
As to GCTCACGAAAGTGTAGC ((((((....))).))), the folding enthalpy in data set [1] is -24.6 kcal/mol. The Tm in data set [2] is 51.5 °C.
On to GCAGCGCGAAAGCCTTGC (((..((....))..))), for which the folding enthalpy in data set [1] was -12.4 kcal/mol. The Tm in data set [2] amounted to 40 °C.
Consider GGGCCCGAAAGGGAACCC ((((((....)))..))), for which, in data set [1], the folding enthalpy is -15.6 kcal/mol. Further, the Tm in data set [2] stood at 57.5 °C.
For GCTGCGCGAAAGCCCCGC ((.(.((....)).).)), the folding enthalpy in data set [1] is -9.96 kcal/mol. Moreover, the Tm in data set [2] stood at 31.8 °C.
For the sequence GGAGGAGGAAACTTCTCC ((((.((....)).)))), in data set [1], the folding enthalpy is -35.9 kcal/mol. For the same sequence, the Tm in data set [2] came to 45.2 °C.
In the case of GGCTCCGAAAGGACTGCC ((((((....)))..))), the folding enthalpy in data set [1] was -19.1 kcal/mol. The Tm in data set [2] was 47.6 °C.
As to GAGCTCCGAAAGGACTC (((.(((....)))))), in data set [1], the folding enthalpy is -23.6 kcal/mol. Besides, in data set [2], the Tm was 47.4 °C.
The like results for GGGATCGAAAGATCGCCC ((((((....)))..))) were, in that order, -15.3 kcal/mol and 47.2 °C.
As for GCCCCAGGAAACTGGGAC (.(((((....))))).), in data set [1], the folding enthalpy was -15.6 kcal/mol. The Tm in data set [2] is 46.1 °C.
As to GCTGTGGGAAACTACAGC (((((.(....).))))), in data set [1], the folding enthalpy was -41.4 kcal/mol. Moreover, the Tm in data set [2] was 53.1 °C.
With GAGACAGGAAACCGTCTC (((((.(....).))))), the folding enthalpy in data set [1] was -29.2 kcal/mol. Moreover, the Tm in data set [2] was found to be 46.3 °C.
Taken in the same sequence, the figures for GCGGTTGCGAAAGCACGC (((..(((....)))))) were -19.9 kcal/mol and 56.6 °C.
Turning to GTTGAGGCGAAAGCCAAC (((..(((....)))))), the folding enthalpy in data set [1] is -14.6 kcal/mol. In addition, in data set [2], the Tm stood at 40.7 °C.
For the sequence GCGTAACAACGC ((((....)))), the folding enthalpy in data set [1] was -27 kcal/mol. The Tm in data set [2] was 52.9 °C.
Taken in the same sequence, the figures for GCTAGATCGAAAGATAGC (((..(((....)))))) were -19.4 kcal/mol and 36.4 °C.
For the sequence GGGCTTGAAAAAGCCC ((((((....)))))), the folding enthalpy in data set [1] was -35.8 kcal/mol. Moreover, the Tm in data set [2] worked out at 68.1 °C.
As for GGATGCGAAAGCAGCTCC ((((((....)))..))), the folding enthalpy in data set [1] was -11.3 kcal/mol. Also, in data set [2], the Tm is 47.5 °C.
Consider GGTAGCGAAAGCTACACC ((((((....)))..))), for which the folding enthalpy in data set [1] was -9.32 kcal/mol. Besides, the Tm in data set [2] amounted to 50.5 °C.
Taken in the same sequence, the figures for GCCTGCGGAAACGCAGAC (.(((((....))))).) were -12.1 kcal/mol and 50 °C.
With CGGACGGAAACGTAACCG ((((((....)))..))), the folding enthalpy in data set [1] is -28.7 kcal/mol. Besides, the Tm in data set [2] worked out at 36.1 °C.
The like results for GACAGCGAAAGCTGTGTC ((((((....)))..))) were, in that order, -10.8 kcal/mol and 56.9 °C.
For the sequence GCGATTGGTCGC ((((....)))), the folding enthalpy in data set [1] is -23.4 kcal/mol. The Tm in data set [2] worked out at 52.1 °C.
As to GATCCGGATCGGATC ((((((...)))))), the folding enthalpy in data set [1] is -35.4 kcal/mol. Further, in data set [2], the Tm stood at 55.6 °C.
The like results for GATCGTTCCCACGATC ((((((....)))))) were, in that order, -43.2 kcal/mol and 53.8 °C.
As to GCCCACGGAAACGTAGGC (((.(((....))).))), the folding enthalpy in data set [1] is -30.6 kcal/mol. Further, in data set [2], the Tm came out at 48.4 °C.
Take GTGACCGAAAGGTTCCAC ((((((....)))..))): in data set [1], the folding enthalpy is -9.64 kcal/mol. The Tm in data set [2] is 33.2 °C.
Take GCACTGCGAAAGCTATGC (((..((....))..))): in data set [1], the folding enthalpy was -16.7 kcal/mol. Also, the Tm in data set [2] came out at 40.3 °C.
For GATCCCAAAGGGGATC ((((((....)))))), in data set [1], the folding enthalpy is -31.7 kcal/mol. In addition, in data set [2], the Tm amounted to 57.3 °C.
The like results for GACAGCCGAAAGGCGGTC (((.(((....))).))) were, in that order, -20.1 kcal/mol and 67 °C.
Turning to CTAGGGAAACCTAG (((((....))))), the folding enthalpy in data set [1] is -17.2 kcal/mol. In addition, the Tm in data set [2] came to 39.4 °C.
For the sequence GTCTGTGGAAACACAGAC (((((((....))))))), in data set [1], the folding enthalpy is -50.5 kcal/mol. For the same sequence, the Tm in data set [2] was 65.1 °C.
With GTTTCCGGAAACGGAAAC (((((((....))))))), the folding enthalpy in data set [1] was -46.4 kcal/mol. For the same sequence, in data set [2], the Tm was 64.6 °C.
Taken in the same sequence, the figures for GTACACGGAAACGTATAC (((.(((....))).))) were -23.8 kcal/mol and 33.6 °C.
Regarding GTTGACGAAAGTCCAAAC ((((((....)))..))), the folding enthalpy in data set [1] was -9.18 kcal/mol. Moreover, the Tm in data set [2] amounted to 24.3 °C.
Take GATCGCTTATGCGATC ((((((....)))))): the folding enthalpy in data set [1] is -33.8 kcal/mol. In addition, in data set [2], the Tm amounted to 68.1 °C.
